In PubChem BioAssay:
Values joined by “and” are separate entries in the source; they are usually repeats but may differ in a detail not shown here. Identical values can stand only once. Active and inactive are the calls of the source.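 The calls were made as follows, unless noted: active = viability at or below 10% of carrier control in both of two separate runs; inconclusive = viability at or below 10% in only one of the two runs; inactive = the rest.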

Tests used:
[1] = reducers of endogenous Her2 protein level, primary screen, SKBR3 breast tumor cells, AlphaScreen, ATP viability (AID 461;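 active = Her2 level under about 52% in both replicate screens, with viability over 70% of control, limit read from the data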;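 as to Her2 level: lower value means less Her2 protein in the cells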;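 as to viability: percent of carrier control wells set as 100% viability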); details: 18-24 h, measured here: SKBR3 viability, ATP luminescence, at 10 µM
[2] = target: Receptor tyrosine-protein kinase erbB-2 (Homo sapiens) (UniProt P04626); experiment: as above; details: 18-24 h, at 10 µM, stronger effect = lower value
Sequence of Receptor tyrosine-protein kinase erbB-2 (Homo sapiens) (P04626 whole entry, looked up): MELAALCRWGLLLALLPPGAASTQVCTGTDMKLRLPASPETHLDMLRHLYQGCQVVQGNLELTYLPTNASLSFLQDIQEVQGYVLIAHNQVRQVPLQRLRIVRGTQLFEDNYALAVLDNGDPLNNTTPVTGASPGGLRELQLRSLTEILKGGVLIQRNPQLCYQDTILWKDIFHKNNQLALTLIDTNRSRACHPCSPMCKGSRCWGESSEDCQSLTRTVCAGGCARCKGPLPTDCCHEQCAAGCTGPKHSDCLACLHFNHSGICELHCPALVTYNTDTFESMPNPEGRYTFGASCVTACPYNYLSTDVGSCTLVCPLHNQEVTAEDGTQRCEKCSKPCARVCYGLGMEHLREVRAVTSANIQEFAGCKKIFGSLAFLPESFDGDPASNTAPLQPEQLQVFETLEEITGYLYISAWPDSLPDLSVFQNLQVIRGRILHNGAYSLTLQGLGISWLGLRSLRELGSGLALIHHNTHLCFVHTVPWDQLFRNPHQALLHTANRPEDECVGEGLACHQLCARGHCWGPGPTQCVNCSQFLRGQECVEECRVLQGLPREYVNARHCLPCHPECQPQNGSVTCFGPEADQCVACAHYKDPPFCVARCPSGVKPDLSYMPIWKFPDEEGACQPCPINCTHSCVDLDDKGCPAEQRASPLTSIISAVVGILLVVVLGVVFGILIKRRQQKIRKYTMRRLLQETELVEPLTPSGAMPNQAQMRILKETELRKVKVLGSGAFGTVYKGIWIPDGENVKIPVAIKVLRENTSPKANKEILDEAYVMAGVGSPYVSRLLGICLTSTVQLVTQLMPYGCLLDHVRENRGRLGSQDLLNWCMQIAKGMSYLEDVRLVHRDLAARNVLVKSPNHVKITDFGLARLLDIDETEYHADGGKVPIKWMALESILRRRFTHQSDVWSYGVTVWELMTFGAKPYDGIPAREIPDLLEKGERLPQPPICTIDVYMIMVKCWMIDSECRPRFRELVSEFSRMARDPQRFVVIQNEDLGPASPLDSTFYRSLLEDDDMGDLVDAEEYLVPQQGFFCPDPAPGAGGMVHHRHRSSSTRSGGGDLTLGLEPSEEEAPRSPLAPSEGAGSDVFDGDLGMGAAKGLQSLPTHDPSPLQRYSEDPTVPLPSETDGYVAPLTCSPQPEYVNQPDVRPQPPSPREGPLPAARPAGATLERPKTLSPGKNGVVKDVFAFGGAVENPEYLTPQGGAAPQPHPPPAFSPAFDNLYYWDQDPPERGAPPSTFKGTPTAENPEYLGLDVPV

[3] = SK-BR-3 cell growth inhibitors, pilot screen, 24 h, human (AID 572); details: SK-BR-3 viability, CellTiter-Glo luminescence, at 10 µM, stronger effect = lower value;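 also: compound exposure lasted between 18 and 24 h rather than exactly 24 h; 100% = carrier-treated control wells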
[4] = HUVEC growth inhibition – cell-based, human, primary screen (AID 575;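 active = viability at or below 30% in both replicate assays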;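 also: 100% = median of untreated cell wells with 0.1% DMSO on each plate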); details: HUVEC proliferation, CellTiter-Glo luminescence, 72 h; at 10 µM; stronger effect = lower value
Procedure, shortened: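 system = HUVEC primary cells | amount = 1250 cells/well | buffer or medium = supplemented EBM, 2% fetal bovine serum | dosing = single-point 10 µM, DMSO 0.1% final | times = 72 h compound incubation | detection = CTG luminescence | read-out = % viability relative to median vehicle-well signal on each plate | control set = vehicle and MePR control wells | format = collagen-coated 384-well format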

[5] = growth inhibitors of H69AR lung tumor, primary screen, human, duplicate replicates (AID 580;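 active = viability at or under a set limit in both replicates, limit being median viability minus 3 SD, cut at about 48% in these data, passing the limit was not always enough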;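 also: 100% = mean luminescence of untreated wells and 0% = no signal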); details: H69AR lung tumor cells viability, ATP luminescence, 72 h; at 10 µM; stronger effect = lower value
[6] = reversal of MRP1-mediated doxorubicin resistance, pilot screen, H69AR cells, doxorubicin co-treatment (AID 601;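 active = viability loss from added drug above about 55%, and viability with drug at most 40%, in both replicates, limit read from the data, passing the limit was not always enough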); details: CellTiter-Glo, 72 h, at 10 µM; for differential viability (reversal): stronger effect = higher value
[7] = 384-well plate pilot, post-Golgi transport modulator project, inhibition of yeast transport mutant growth (AID 636; in the data active = inhibition above about 31%); details: absorbance 615 nm, about 18 h, stronger effect = higher value
[8] = growth suppression of yeast trafficking mutant, preliminary HTS, modulators of trafficking downstream of Golgi apparatus project, 1536-format plate, OD 615 nm (AID 637; in the data active = inhibition above about 30%); details: yeast transport mutant growth, absorbance 615 nm, 18 h; stronger effect = higher value
[9] = H69AR cells + 2 uM doxorubicin, measured here: viability with 2 uM doxorubicin, stronger effect = lower value
[10] = H69AR cells, compound alone cytotoxicity

Row | SMILES | viability [1] | Her2 level [2] | viability [3] | viability [4] | viability [5] | differential viability (reversal) ([6]; H69AR cells + 2 uM doxorubicin) | viability [6, 9] | viability [6, 10] | inhibition [7] | inhibition [8]
1 | COc1ccc2c(c1OC)C(=O)OC2C1c2c(cc3c(c2OC)OCO3)CCN1C (stereo not given) | 89% | 90.5% (inactive) | 89% (inactive) and 83% (inactive) | 70.2% (inactive) and 90.3% (inactive) | 73.8% (inactive) | -40% (inactive) and -23.1% (inactive) | 91.6% and 97% | 51.7% and 73.8% | 1.95% (inactive) and -2.86% (inactive) | 4.92% (inactive) and 5.33% (inactive)
2 | CC1CCN(CC(O)COC2CCC(C(C)(C)C)CC2)CC1 (stereo not given) | 82% | 76% (inactive) | 82% (inactive) | 73.8% (inactive) | 74.5% (inactive) | 3.15% (inactive) | 71.4% | 74.5% | 97.8% (active) | 84.4% (active)
3 | CC1=C(C(=O)Nc2ccccc2)C(c2ccco2)C(C#N)=C(SCC(=O)Nc2cccc(C)c2C)N1 (stereo not given) | 104% | 85.5% (inactive) | 104% (inactive) | 77.1% (inactive) | 47.5% (active) | -10.1% (inactive) | 57.6% | 47.5% | -4.93% (inactive) | -3.97% (inactive)
4 | CCOC(=O)C1CCN(C(=O)c2ccc(Cl)c(Cl)c2)CC1 | 75.5% | 105% (inactive) | 75.5% (inactive) | 94.3% (inactive) | 102% (inactive) | 5.88% (inactive) | 96.3% | 102% | 3.65% (inactive) | -2.3% (inactive)
5 | O=C(C1CCC(N2C(=O)C3CC=CCC3C2=O)CC1)N1CCCCC1 (stereo not given) | 75.5% | 113% (inactive) | 75.5% (inactive) | 96.3% (inactive) | 91.8% (inactive) | 8.11% (inactive) | 83.7% | 91.8% | 0.64% (inactive) | -5.83% (inactive)
6 | CC(C)=CC(=O)N1CCCc2ccccc21 | 112% | 90% (inactive) | 112% (inactive) | 105% (inactive) | 98.4% (inactive) | 5.13% (inactive) | 93.2% | 98.4% | -4.53% (inactive) | -7.21% (inactive)
7 | CC(=O)Nn1c(C)nnc1-n1nc(C)cc1C | 126% | 112% (inactive) | 126% (inactive) | 77.5% (inactive) | 97.8% (inactive) | 4.38% (inactive) | 93.4% | 97.8% | -1.95% (inactive) | -1.64% (inactive)
8 | C[C@]12CCC(=O)C=C1CC[C@@H]1[C@@H]2[C@@H](O)C[C@@]2(C)[C@H]1CC[C@]2(O)C(=O)COC(=O)CCC(=O)O | 95% | 120% (inactive) | 95% (inactive) and 100% (inactive) | 81.3% (inactive) and 75% (inactive) | 111% (inactive) and 103% (inactive) | 9.53% (inactive) and -0.58% (inactive) | 101% and 103% | 111% and 103% | -3.38% (inactive) | 6.33% (inactive)
9 | COc1ccc(-c2nnc(SCC(=O)Nc3ccc(Cl)cc3)n2C)cc1 | 82.5% | 104% (inactive) | 82.5% (inactive) | 92.8% (inactive) | 90.2% (inactive) | 8% (inactive) | 82.2% | 90.2% | -0.93% (inactive) | -9.21% (inactive)
10 | O=S(=O)(c1ccc2c(c1)nc1n2CCC1)N1CCOCC1 | 102% | 87% (inactive) | 102% (inactive) | 102% (inactive) | 98.9% (inactive) | 7.71% (inactive) | 91.2% | 98.9% | -0.26% (inactive) | -4.44% (inactive)
11 | CC(=O)N1CCN=C1SCc1ccc(Br)cc1 | 93% | 97.5% (inactive) | 93% (inactive) | 71.9% (inactive) | 87% (inactive) | 3.28% (inactive) | 83.7% | 87% | -1.03% (inactive) | 9% (inactive)
12 | COC(=O)c1ccc(C2NC(C(=O)O)CS2)cc1 (stereo not given) | 132% | 103% (inactive) | 132% (inactive) | 102% (inactive) | 89% (inactive) | -8.38% (inactive) | 97.3% | 89% | -0.79% (inactive) | 3.02% (inactive)
13 | O/N=C/c1ccc(OCC(O)COc2ccc(/C=N/O)cc2)cc1 | 89.5% | 112% (inactive) | 89.5% (inactive) | 75.9% (inactive) | 90.1% (inactive) | -1.19% (inactive) | 91.3% | 90.1% | -1.54% (inactive) | 4.83% (inactive)
14 | O=C(Nc1ccccc1C(=O)N1CCCCCC1)c1cccc(S(=O)(=O)N2CCOCC2)c1 | 95.5% | 96% (inactive) | 95.5% (inactive) | 94.1% (inactive) | 95.5% (inactive) | -7.13% (inactive) | 103% | 95.5% | -1.84% (inactive) | -1.45% (inactive)
